Compounds with a hit are over-represented: about 1.8% of the library has one in this group of screens.
STAT3 inh: reduces IL-6 driven STAT3 reporter signal; U3A cells, IL-6 STAT3-luciferase reporter, luminescence; host cell line lacks STAT1; hit rate 0.89% among 190,000; inhibition, % at 5.5 µM;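 active = inhibition above the mean inhibition across all screened compounds plus 3 SD, cut at about 44% in these data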;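 also: 0% = DMSO only wells and 100% = 100 µM nifuroxazide control wells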
STAT3 activator: increases IL-6 driven STAT3 reporter signal. U3A cells, IL-6 STAT3-luciferase reporter, luminescence; 100% = signal with IL-6 EC80 alone. activation (% of control), % at 5.6 µM. hit rate 0.91% among 190,000. AID 871;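 active = activation above the screen-wide mean of compound activation plus 3 SD, cut at about 130% in these data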;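 also: 0% = background luminescence of wells with medium and substrate only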
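Material: human STAT1-deficient U3A cells with stable STAT3-luciferase reporter / Probe or stimulus: IL-6 stimulus at 33 ng/mL final / Schedule: 1 h compound pre-exposure, 6 h IL-6 stimulation, 37 °C / Technique: luminescence / Read-out basis: percent of IL-6-only median luminescence / Control set: IL-6-only high control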
TRAIL sens C8: caspase-8 TRAIL sensitization; NB7+C8 cells + TRAIL, ATPlite viability luminescence; inhibition (viability loss, TRAIL sensitization), % at 10 µM; hit rate 1% among 360,000;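 active = compounds causing at least 50% loss of cell viability in the single-dose screen, relative to plate controls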
STAT1 inh: reduces IFN-gamma driven STAT1 reporter signal; NIH 3T3 STAT1-luciferase reporter, luminescence; inhibition, % at 5.5 µM; hit rate 0.35% among 200,000;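 active = inhibition above a set limit, the mean inhibition across all tested compounds plus 3 SD, cut at about 34% in these data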;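 also: 0% = IFN-gamma with DMSO and 100% = IFN-gamma with 300 µM nifuroxazide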
PPC-1+TRAIL kill: compounds killing PPC-1 cancer cells with TRAIL present (potentiator screen, no TRAIL-free arm); cell killing (% activity), % at 4 µM or 5 µM; PPC-1 cells + TRAIL, ATPLite viability luminescence; AID 1443; hit rate 0.41% among 220,000;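 active = cell killing above 50% in the first pass at 4 µM, then a duplicate retest at 5 µM averaging 50% or more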;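 also: plate controls were cells with TRAIL plus DMSO for no effect and medium-only wells lacking cells for full effect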
PPC1 cytotox: kills PPC-1 cells. shares compounds with PPC-1+TRAIL kill. PPC-1 viability, ATPlite luminescence, overnight. cytotoxicity, % at 5 µM. hit rate 50% among 1,200;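 active = reconfirmed compounds whose average cytotoxicity reaches 50% or more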;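 also: 0% = DMSO-treated cells and 100% = wells holding medium but no cells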
* hit, by the source's call; nt = no result given.

SMILES	STAT3 inh	STAT3 activator	TRAIL sens C8	STAT1 inh	PPC-1+TRAIL kill	PPC1 cytotox
CCN1/C(=C/c2ccc3ccccc3[n+]2CCCS(=O)(=O)[O-])C=Cc2cc(C)ccc21	nt	nt	11	nt	nt	nt
C=C1C(=O)O[C@@H]2C[C@@H](C)[C@@H]3C=CC(=O)[C@@]3(C)[C@@H](OC(C)=O)[C@H]12	nt	nt	nt	nt	62*	52*
O=C(Nc1ccccc1Cl)N1C2CCC1CC(O)(c1cccnc1)C2 (stereo not given)	-2	106	-8	-2	-2	9
O=C(O)c1ccc(N2C(=O)c3ccccc3C2=O)cc1[N+](=O)[O-]	nt	nt	-16	nt	nt	nt
CCCn1nnnc1NCc1ccccc1OCc1cccs1	-8	106	-5	-6	6	13
CCNC(=O)C1(C)CCN(Cc2noc(-c3c(C)noc3C)n2)C1 (stereo not given)	nt	nt	-2	nt	nt	nt
CCOC(=O)N1CCN(C(=O)c2cc(-c3ccncc3)nc3ccccc23)CC1	nt	nt	28	nt	nt	nt
COc1cccc2sc(N)nc12	nt	nt	-3	nt	nt	nt
CCOc1ccc(C/C(N)=N/n2cnnc2)cc1	-4	100	-16	1	15	17
CC(=O)c1nn(-c2cccc(Br)c2)cc1C(=O)c1ccccc1	3	100	-2	-3	2	4
Cc1ccccc1N(Cc1cc(=O)[nH]c2ccccc12)C(=O)CCl	nt	nt	12	nt	nt	nt
O=C(O)COc1ccc(NC(=O)c2ccc3c(c2)C(=O)N(Cc2ccccc2)C3=O)cc1	nt	nt	2	nt	nt	nt
O=C(COC(=O)CN1C(=O)c2ccccc2C1=O)Nc1ccc(S(=O)(=O)N2CCCC2)cc1	3	98	38	-1	13	16
O=C(Nc1ccc(C(=O)N2CCCCC2)cc1)c1ccccc1Cl	nt	nt	23	nt	nt	nt
CC(=NNC(=O)c1ccncc1)c1ccc2ccccc2c1O	nt	nt	-4	nt	nt	nt
O=C(NCCCN1CCOCC1)c1ccc(NS(=O)(=O)c2ccccc2)cc1	nt	nt	-6	nt	nt	nt
Nc1nn(-c2cccc(F)n2)cc1-c1ccccc1	42	66	33	-16	25	nt
O=C(O)CCCC(=O)Nc1ccccc1Oc1ccccc1	nt	nt	-19	nt	21	nt
CCn1c(/C=C/c2c(C)n(CC)c3ccccc23)nc2ccccc2c1=O	3	98	-3	8	15	nt
Cc1cccc(NS(=O)(=O)c2ccc(Br)s2)n1	-8	107	3	15	15	6
Cc1ccc2nc(-c3ccccc3)cn2c1	103*	11	90*	84*	90*	88*
O=C(NCc1ccc(F)cc1)c1cnc2sccn2c1=O	nt	nt	-11	nt	-8	nt
CCOC(=O)c1sc(NC(=O)Cc2ccc(F)cc2)nc1C	13	91	-18	-8	17	nt
CCOc1ccccc1N1CCN(C(=O)C2c3ccccc3Oc3ccccc32)CC1	3	101	14	-1	3	-7
CCCCCc1cc(=O)oc2c(C(CCN3CCCCC3)c3ccc(OC)cc3)c(OC)cc(OC)c12 (stereo not given)	nt	nt	39	nt	-1	nt
SMILES	STAT3 inh	STAT3 activator	TRAIL sens C8	STAT1 inh	PPC-1+TRAIL kill	PPC1 cytotox
Cc1nc2ccc(NC(=O)Cc3ccsc3)cc2s1	-14	112	22	-18	7	10
Cc1nc2cc(NC(=O)Nc3ccccc3Cl)ccc2n1C	84*	30	73*	40*	71*	72*
CCc1cc(C(=O)N/N=C/c2ccc(OC)cc2)c2ccccc2n1	nt	nt	19	nt	nt	nt
CCNC(=O)C1(C)CCN1C(=O)CCc1cccc(Cl)c1 (stereo not given)	nt	nt	1	nt	nt	nt
Cc1ccc(O)c(-c2cc(-c3cccc(F)c3)n[nH]2)c1	-37	132	25	-6	27	nt
CN(C(=O)c1cccc(Nc2ccc(-c3ccc4c(c3)OCCO4)nn2)c1)C1CCCCC1	11	94	68*	-22	53*	55*
CNc1ncnc2c1ncn2[C@H]1CN(Cc2ccc(-c3ccccc3)cc2)C[C@@H](CO)O1	nt	nt	4	nt	nt	nt
CN1C(=O)/C(=C2\SC(N3CCCCCC3)=NC2=O)c2ccccc21	-16	114	51*	-30	59*	49
O=C(NCCCN1CCOCC1)/C(=C/c1ccc(-c2cccc([N+](=O)[O-])c2)o1)NC(=O)c1ccccc1	nt	nt	-2	nt	nt	nt
O=C1C(=O)c2ccc(-c3ccccc3)cc2-c2ccccc21	21	85	93*	7	97*	97*
C=CCn1c(/N=C/c2ccc(N(C)C)cc2)nc2ccccc21	9	95	-3	4	0	nt
O=C(CSc1nc(C2CC2)nc2ccccc12)N1CCCCC1	nt	nt	7	nt	nt	nt
C[C@@H]1CCCN1[C@H]1CS(=O)(=O)N[C@@H]1COCc1ccccc1	nt	nt	3	nt	nt	nt
NC(=O)C1CCN(c2nc(-c3ccccc3)nc3ccccc23)CC1	4	100	-4	8	12	nt
Cc1ccc2nc(NC(=O)c3ccco3)sc2c1	94*	22	78*	59*	70*	64*
Clc1ccc(-c2cn3ccccc3n2)cc1	nt	nt	44	nt	nt	nt
CCOc1ccc(C(=O)Nc2nnc(NC(=S)Nc3ccccc3)s2)cc1	-3	106	55*	-14	13	8
COCCNC(=O)CCSc1nc(-c2ccc(OC)cc2)cc(C(F)(F)F)n1	8	96	-6	1	-2	nt
CN1CCN(c2ccc(NC(=O)c3ccc([N+](=O)[O-])o3)cc2Cl)CC1	nt	nt	43	nt	nt	nt
O=C(CN1C(=O)NC2(CCCCCCC2)C1=O)NCc1ccc(Cl)cc1	nt	nt	12	nt	nt	nt
CCCN1C(=O)/C(=C2\SC(N3CCCCC3)=NC2=O)c2ccccc21	-2	104	43	-29	31	16
COc1nc(Nc2nc3ccccc3c(=O)[nH]2)nc2ccc(C)cc12	nt	nt	21	nt	51*	51*
COc1ccc(Nc2nc(C)cc(C)c2C#N)c(OC)c1	nt	nt	-18	nt	nt	nt
COCCN(C(=O)c1cc(OC)c(OC)c(OC)c1)c1c(N)n(Cc2ccccc2)c(=O)[nH]c1=O	4	101	-4	6	10	3
COc1cc(/C=N/Nc2nc(Nc3ccccc3)nc(-n3nc(C)cc3C)n2)cc(OC)c1OC	-6	105	32	-17	2	nt

Bioassay records deposited in PubChem by several laboratories.
